{"data": "Experimental data collected from several papers", "Trypanothione synthetase": "Trypanothione synthetase (Trypanosoma cruzi, UniProt Q9GT49)", "Tmem97": "Sigma intracellular receptor 2 (Tmem97, Rattus norvegicus, UniProt Q5U3Y7)", "TACR1": "Substance-P receptor (TACR1, Homo sapiens, UniProt P25103)", "SIK1": "Serine/threonine-protein kinase SIK1 (SIK1, Homo sapiens, UniProt P57059)", "HTR2C": "5-hydroxytryptamine receptor 2C (HTR2C, Homo sapiens, UniProt P28335)", "EAPA": "Endothiapepsin (EAPA, Cryphonectria parasitica, UniProt P11838)", "note": "Compare with care: the assays were run in different laboratories."}
{"Structure (SMILES)": "O=C1N=C(N2CCCCN2)S/C1=C\\c1ccc(F)cc1O", "target": "B2 bradykinin receptor (BDKRB2, Homo sapiens, UniProt P30411)", "assay": "ligand displacement, radioligand", "conditions": "10 µM", "inhibition": "< 10%"}
{"Structure (SMILES)": "C=CC1=C(C)C2=Cc3c(C=C)c(C)c4[n]3[Sn]([Cl])([Cl])[n]3c(c(C)c(CCC(=O)O)c3=CC3=NC(=C4)C(C)=C3CCC(=O)O)=CC1=N2", "target": "Trypanothione synthetase", "assay": "enzyme activity, inhibitor, absorbance", "conditions": "25 µM", "inhibition": "18.7%"}
{"Structure (SMILES)": "CCCNc1nc2ccccc2n1Cc1ccc(Cl)cc1", "target": "Tmem97", "assay": "ligand displacement", "conditions": "10 µM", "inhibition": "54%"}
{"Structure (SMILES)": "O=C(Nc1ccc(S(=O)(=O)N2CCC(Cl)CC2)cc1)c1ccc([N+](=O)[O-])o1", "target": "TACR1", "assay": "ligand displacement, radioligand", "conditions": "10 µM", "inhibition": "3%"}
{"Structure (SMILES)": "Cc1ccc(Nc2nccc(N(C)c3ccc4c(C)n(C)nc4c3)n2)cc1S(N)(=O)=O", "target": "SIK1", "assay": "enzyme activity, inhibitor", "conditions": "10 µM", "inhibition": "69%"}
{"Structure (SMILES)": "COc1cc(NC(C)=O)c(Cl)cc1C(=O)Nc1nccs1", "target": "TACR1", "assay": "cell-free assay", "conditions": "10 µM", "inhibition": "-2.9%"}
{"Structure (SMILES)": "CCN(Cc1ccccc1C(F)(F)F)C(=O)C1CCN(S(=O)(=O)c2ccc3[nH]ncc3c2)CC1", "target": "Melatonin receptor type 1A (MTNR1A, Homo sapiens, UniProt P48039)", "assay": "ligand displacement, radioligand", "conditions": "10 µM", "inhibition": "34%"}
{"Structure (SMILES)": "Ic1cccc2cnccc12", "target": "NMNAT1 (Homo sapiens, UniProt Q9HAN9)", "assay": "enzyme activity, inhibitor", "conditions": "10 µM", "inhibition": "-3%"}
{"Structure (SMILES)": "CCN(CC)c1ccc(C2Nc3ccc(C(=O)c4ccccc4)cc3NC3=C2C(=O)CC(C)(C)C3)cc1 (stereo not drawn)", "target": "HTR2C", "assay": "ligand displacement, radioligand", "conditions": "10 µM", "inhibition": "5%"}
{"Structure (SMILES)": "COC(=O)CN1C(=O)Cc2c([nH]c3ccc(Br)cc23)-c2ccc(Cl)cc21", "target": "Trypanothione synthetase", "assay": "enzyme activity, inhibitor, absorbance", "conditions": "30 µM", "inhibition": "37.4%"}
{"Structure (SMILES)": "O=C(COc1ccc(Cl)cc1Cl)N/N=C/c1c[nH]c2ccccc12", "target": "1-deoxy-D-xylulose-5-phosphate synthase (dxs, Deinococcus radiodurans, UniProt Q9RUB5)", "assay": "enzyme activity, inhibitor", "conditions": "200 µM", "inhibition": "45.3%"}
{"Structure (SMILES)": "COc1ccc(CCC(C)N2CCc3cc(OC)c(OC)cc3C2)cc1 (stereo not drawn)", "target": "Tmem97", "assay": "ligand displacement, radioligand", "conditions": "0.1 µM", "inhibition": "98%"}
{"Structure (SMILES)": "NNC(COCc1ccccc1)c1nnnn1CCc1ccc(O)cc1 (stereo not drawn)", "target": "EAPA", "assay": "enzyme activity, inhibitor", "conditions": "200 µM", "inhibition": "91.5%"}
{"Structure (SMILES)": "CCNC(=O)CN1C(=O)Cc2c([nH]c3ccc(Br)cc23)-c2ccc(Cl)cc21", "target": "Trypanothione synthetase", "assay": "enzyme activity, inhibitor, absorbance", "conditions": "30 µM", "inhibition": "41.4%"}
{"Structure (SMILES)": "CN(Cc1ccc(NC(=O)C2=Cc3cc(-c4ccc(OCCCCCCCF)cc4)ccc3CCC2)cc1)C1CCOCC1", "target": "Tmem97", "assay": "ligand displacement, radioligand", "conditions": "10 µM", "inhibition": "17%"}
{"Structure (SMILES)": "CC(C)(C)NC(=O)CN1C(=O)Cc2c([nH]c3ccc(Br)cc23)-c2ccc(Cl)cc21", "target": "Trypanothione synthetase", "assay": "enzyme activity, inhibitor, absorbance", "conditions": "30 µM", "inhibition": "5.8%"}
{"Structure (SMILES)": "O=C(O)c1ncccc1O", "target": "Stromelysin-1 (MMP3, Homo sapiens, UniProt P08254)", "assay": "enzyme activity, inhibitor", "conditions": "1 mM, pH 6", "inhibition": "~50%"}
{"Structure (SMILES)": "CCC(C)C(NN)c1nnnn1CC(c1ccccc1)c1ccccc1 (stereo not drawn)", "target": "EAPA", "assay": "enzyme activity, inhibitor", "conditions": "200 µM", "inhibition": "40.3%"}
{"Structure (SMILES)": "COc1cc2c3c(c1OC)-c1cc4c(cc1CC3N(C)CC2c1ccccc1)OCO4 (stereo not drawn)", "target": "HTR2C", "assay": "ligand displacement, radioligand", "conditions": "10 µM", "inhibition": "< 50%"}
{"Structure (SMILES)": "O=C(CN1C(=O)Cc2c([nH]c3ccc(Br)cc23)-c2ccc(Cl)cc21)Nc1ncco1", "target": "Trypanothione synthetase", "assay": "enzyme activity, inhibitor, absorbance", "conditions": "30 µM", "inhibition": "6.9%"}
{"Structure (SMILES)": "O=C(c1ccc(OCCN2CCCCC2)cc1)c1c(-c2ccc(O)cc2)sc2cc(O)ccc12", "target": "Trypanothione synthetase", "assay": "enzyme activity, inhibitor, absorbance", "conditions": "25 µM", "inhibition": "24.5%"}
{"Structure (SMILES)": "O=C(CN1C(=O)Cc2c([nH]c3ccc(Br)cc23)-c2ccc(Cl)cc21)NCCN1CCCCC1", "target": "Trypanothione synthetase", "assay": "enzyme activity, inhibitor, absorbance", "conditions": "30 µM", "inhibition": "21.4%"}
{"Structure (SMILES)": "NNC(CCc1ccccc1)c1nnnn1CC(=O)NCc1cccs1 (stereo not drawn)", "target": "EAPA", "assay": "enzyme activity, inhibitor", "conditions": "200 µM", "inhibition": "39.1%"}
{"Structure (SMILES)": "CN1CC(Oc2cnc(C#N)cc2-c2ccn3nc(NC(=O)C4CC4)cc3c2)C1", "target": "MAPK/MAK/MRK overlapping kinase (MOK, Homo sapiens, UniProt Q9UQ07)", "assay": "enzyme activity, inhibitor", "conditions": "1 µM", "inhibition": "15%"}
{"Structure (SMILES)": "CNC(=O)c1cc(Oc2ccc(NC(=O)Nc3ccc(Cl)c(C(F)(F)F)c3)cc2)ccn1", "target": "SIK1", "assay": "enzyme activity, inhibitor", "conditions": "10 µM", "inhibition": "3%"}
{"Structure (SMILES)": "CCCCCC(NN)c1nnnn1Cc1ccc2c(c1)OCCO2 (stereo not drawn)", "target": "EAPA", "assay": "enzyme activity, inhibitor", "conditions": "200 µM", "inhibition": "48.2%"}
{"Structure (SMILES)": "CN(C)C1CCN(CC#Cc2nn(C3CCCC3)c3nc(NCc4ccccc4)ncc23)C1 (stereo not drawn)", "target": "Serine/threonine-protein kinase PLK1 (PLK1, Homo sapiens, UniProt P53350)", "assay": "enzyme activity, inhibitor, FRET", "conditions": "10 µM", "inhibition": "-5%"}
{"Structure (SMILES)": "O=C(c1ccc(Cl)cc1)N(Cc1ccccc1)C1CCCCC1", "target": "TACR1", "assay": "cell-free assay", "conditions": "10 µM", "inhibition": "15.1%"}
{"Structure (SMILES)": "NNC(c1nnnn1CC(c1ccccc1)c1ccccc1)C1CCCCC1 (stereo not drawn)", "target": "EAPA", "assay": "enzyme activity, inhibitor", "conditions": "200 µM", "inhibition": "71.3%"}
{"Structure (SMILES)": "O=C(c1ccc(F)cc1)N(Cc1ccccc1)C1CCCCC1", "target": "B1 bradykinin receptor (BDKRB1, Homo sapiens, UniProt P46663)", "assay": "cell-free assay", "conditions": "10 µM", "inhibition": "-7%"}
{"Structure (SMILES)": "CC(C)(C)OC(=O)CN1C(=O)Cc2c([nH]c3ccc(Br)cc23)-c2ccc(Cl)cc21", "target": "Trypanothione synthetase", "assay": "enzyme activity, inhibitor, absorbance", "conditions": "30 µM", "inhibition": "10.3%"}
{"Structure (SMILES)": "N#Cc1cc(Cn2c(N3CCCC3)nc3ccccc32)ccc1F", "target": "Tmem97", "assay": "ligand displacement", "conditions": "10 µM", "inhibition": "88.9%"}
{"Structure (SMILES)": "NCCNC(=O)CN1C(=O)Cc2c([nH]c3ccc(Br)cc23)-c2ccc(Cl)cc21", "target": "Trypanothione synthetase", "assay": "enzyme activity, inhibitor, absorbance", "conditions": "30 µM", "inhibition": "26.3%"}
{"Structure (SMILES)": "Oc1cccc(Nc2nc(-c3ccc(F)cc3F)cs2)c1", "target": "TACR1", "assay": "cell-free assay", "conditions": "10 µM", "inhibition": "30%"}
{"Structure (SMILES)": "O=C(CN1C(=O)Cc2c([nH]c3ccc(Br)cc23)-c2ccc(Cl)cc21)N1CCNCC1", "target": "Trypanothione synthetase", "assay": "enzyme activity, inhibitor, absorbance", "conditions": "30 µM", "inhibition": "17.1%"}
{"Structure (SMILES)": "CC(Cc1ccc(C(C)(C)C)cc1)C(NN)c1nnnn1Cc1ccc2c(c1)OCO2 (stereo not drawn)", "target": "EAPA", "assay": "enzyme activity, inhibitor", "conditions": "200 µM", "inhibition": "95.3%"}
